# From ChEMBL document CHEMBL4715736, “Identification of anticancer agents based on the thieno[2,3-b]pyridine and 1H-pyrazole molecular scaffolds” (2016)
# How the values were obtained:
# Format in all cases: functional
# K562 = assay: Growth inhibition of human K562 cells assessed as cell growth at 0.01 uM incubated for 48 hrs by sulforhodamine B assay relative to control; conditions: read-out: Activity
# NCI-H23 = assay: Growth inhibition of human NCI-H23 cells assessed as cell growth at 0.01 uM incubated for 48 hrs by sulforhodamine B assay relative to control; conditions: read-out: Activity
# HCC 2998 = assay: Growth inhibition of human HCC 2998 cells assessed as cell growth at 0.01 uM incubated for 48 hrs by sulforhodamine B assay relative to control; conditions: read-out: Activity
# Outline: (§1)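 NCI Developmental Therapeutics Program NCI60 panel. Compounds that were active in the 10 µM one-dose screen went on to dose–response testing. Growth at each concentration is expressed relative to untreated control (100%). GI50 (concentration giving 50% of maximal inhibition of proliferation) and TGI (concentration giving total growth inhibition) were derived from the curves.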
# OVCAR-8 [1] = assay: Growth inhibition of human OVCAR-8 cells assessed as cell growth at 0.01 uM incubated for 48 hrs by sulforhodamine B assay relative to control; conditions: read-out: Activity
# NCI/ADR-RES = assay: Growth inhibition of human NCI/ADR-RES cells assessed as cell growth at 0.01 uM incubated for 48 hrs by sulforhodamine B assay relative to control; conditions: read-out: Activity
# 786-0 [2] = assay: Growth inhibition of human 786-0 cells assessed as cell growth at 0.01 uM incubated for 48 hrs by sulforhodamine B assay relative to control; conditions: read-out: Activity; outline: as §1
# PC-3 [3] = assay: Growth inhibition of human PC-3 cells assessed as cell growth at 0.01 uM incubated for 48 hrs by sulforhodamine B assay relative to control; conditions: read-out: Activity
# DU-145 = assay: Growth inhibition of human DU-145 cells assessed as cell growth at 0.01 uM incubated for 48 hrs by sulforhodamine B assay relative to control; conditions: read-out: Activity; outline: as §1
# MCF7 = assay: Growth inhibition of human MCF7 cells assessed as cell growth at 0.01 uM incubated for 48 hrs by sulforhodamine B assay relative to control; conditions: read-out: Activity
# T47D = assay: Growth inhibition of human T47D cells assessed as cell growth at 0.01 uM incubated for 48 hrs by sulforhodamine B assay relative to control; conditions: read-out: Activity
# NCI-H322M = assay: Growth inhibition of human NCI-H322M cells assessed as cell growth at 0.1 uM incubated for 48 hrs by sulforhodamine B assay relative to control; conditions: read-out: Activity
# Malme-3M = assay: Growth inhibition of human Malme-3M cells assessed as cell growth at 0.1 uM incubated for 48 hrs by sulforhodamine B assay relative to control; conditions: read-out: Activity
# M14 = assay: Growth inhibition of human M14 cells assessed as cell growth at 0.1 uM incubated for 48 hrs by sulforhodamine B assay relative to control; conditions: read-out: Activity
# IGROV-1 [4] = assay: Growth inhibition of human IGROV-1 cells assessed as cell growth at 0.1 uM incubated for 48 hrs by sulforhodamine B assay relative to control; conditions: read-out: Activity
# MDA-MB-231 [5] = assay: Growth inhibition of human MDA-MB-231 cells assessed as cell growth at 0.1 uM incubated for 48 hrs by sulforhodamine B assay relative to control; conditions: read-out: Activity
# SR = assay: Growth inhibition of human SR cells assessed as cell growth at 1 uM incubated for 48 hrs by sulforhodamine B assay relative to control; conditions: read-out: Activity
# HOP-62 = assay: Growth inhibition of human HOP-62 cells assessed as cell growth at 1 uM incubated for 48 hrs by sulforhodamine B assay relative to control; conditions: read-out: Activity
# HCT-116 = assay: Growth inhibition of human HCT-116 cells assessed as cell growth at 1 uM incubated for 48 hrs by sulforhodamine B assay relative to control; conditions: read-out: Activity
# OVCAR-3 [6] = assay: Growth inhibition of human OVCAR-3 cells assessed as cell growth at 1 uM incubated for 48 hrs by sulforhodamine B assay relative to control; conditions: read-out: Activity
# 786-0 [7] = assay: Growth inhibition of human 786-0 cells assessed as cell growth at 1 uM incubated for 48 hrs by sulforhodamine B assay relative to control; conditions: read-out: Activity; outline: as §1
# PC-3 [8] = assay: Growth inhibition of human PC-3 cells assessed as cell growth at 1 uM incubated for 48 hrs by sulforhodamine B assay relative to control; conditions: read-out: Activity
# MDA-MB-231 [9] = assay: Growth inhibition of human MDA-MB-231 cells assessed as cell growth at 1 uM incubated for 48 hrs by sulforhodamine B assay relative to control; conditions: read-out: Activity
# SNB-19 = assay: Growth inhibition of human SNB-19 cells assessed as cell growth at 100 uM incubated for 48 hrs by sulforhodamine B assay relative to control; conditions: read-out: Activity
# SK-MEL-28 = assay: Growth inhibition of human SK-MEL-28 cells assessed as cell growth at 100 uM incubated for 48 hrs by sulforhodamine B assay relative to control; conditions: read-out: Activity
# SK-MEL-5 = assay: Growth inhibition of human SK-MEL-5 cells assessed as cell growth at 100 uM incubated for 48 hrs by sulforhodamine B assay relative to control; conditions: read-out: Activity
# IGROV-1 [10] = assay: Growth inhibition of human IGROV-1 cells assessed as cell growth at 100 uM incubated for 48 hrs by sulforhodamine B assay relative to control; conditions: read-out: Activity
# OVCAR-3 [11] = assay: Growth inhibition of human OVCAR-3 cells assessed as cell growth at 100 uM incubated for 48 hrs by sulforhodamine B assay relative to control; conditions: read-out: Activity
# OVCAR-5 = assay: Growth inhibition of human OVCAR-5 cells assessed as cell growth at 100 uM incubated for 48 hrs by sulforhodamine B assay relative to control; conditions: read-out: Activity
# A498 = assay: Growth inhibition of human A498 cells assessed as cell growth at 100 uM incubated for 48 hrs by sulforhodamine B assay relative to control; conditions: read-out: Activity; outline: as §1
# NCI-H522 = assay: Growth inhibition of human NCI-H522 cells incubated for 48 hrs by sulforhodamine B assay
# Outline: (§2)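 NCI60 panel at the NCI Developmental Therapeutics Program. Only compounds active in the 10 µM screen went to dose-response testing. GI50, the concentration giving 50% of maximal inhibition of proliferation, and TGI, the concentration giving total growth inhibition, were derived from the dose-response curves.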
# SNB-75 = assay: Growth inhibition of human SNB-75 cells incubated for 48 hrs by sulforhodamine B assay
# Outline: (§3)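 NCI DTP 60-line human tumour panel. Dose-response curves were run only for ligands active in the initial 10 µM screen. GI50 (concentration giving 50% of maximal inhibition of proliferation) and TGI (concentration giving total growth inhibition) were derived from these curves.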
# UACC-257 = assay: Growth inhibition of human UACC-257 cells incubated for 48 hrs by sulforhodamine B assay; outline: as §3
# OVCAR-8 [12] = assay: Growth inhibition of human OVCAR-8 cells incubated for 48 hrs by sulforhodamine B assay; outline: as §3
# MDA-MB-231 [13] = assay: Growth inhibition of human MDA-MB-231 cells incubated for 48 hrs by sulforhodamine B assay; outline: as §2
# MDA-MB-468 = assay: Growth inhibition of human MDA-MB-468 cells incubated for 48 hrs by sulforhodamine B assay; outline: as §2
# [14] = read-out: LC50 (the source's name)
compound,measurement,setting,value
COc1cccc(NC(=O)c2sc3nc4c(cc3c2N)CN(Cc2ccccc2)CC4)c1,growth at 0.01 µM,K562,106%
same,growth at 0.01 µM,NCI-H23,100%
same,growth at 0.01 µM,HCC 2998,97%
same,growth at 0.01 µM,OVCAR-8 [1],99%
same,growth at 0.01 µM,NCI/ADR-RES,102%
same,growth at 0.01 µM,786-0 [2],90%
same,growth at 0.01 µM,PC-3 [3],94%
same,growth at 0.01 µM,DU-145,105%
same,growth at 0.01 µM,MCF7,88%
same,growth at 0.01 µM,T47D,90%
same,growth at 0.1 µM,NCI-H322M,96%
same,growth at 0.1 µM,Malme-3M,89%
same,growth at 0.1 µM,M14,95%
same,growth at 0.1 µM,IGROV-1 [4],102%
same,growth at 0.1 µM,MDA-MB-231 [5],98%
same,growth at 1 µM,SR,25%
same,growth at 1 µM,HOP-62,74%
same,growth at 1 µM,HCT-116,59%
same,growth at 1 µM,OVCAR-3 [6],82%
same,growth at 1 µM,786-0 [7],85%
same,growth at 1 µM,PC-3 [8],73%
same,growth at 1 µM,MDA-MB-231 [9],78%
same,growth at 100 µM,SNB-19,14%
same,growth at 100 µM,SK-MEL-28,-30%
same,growth at 100 µM,SK-MEL-5,-34%
same,growth at 100 µM,IGROV-1 [10],4%
same,growth at 100 µM,OVCAR-3 [11],-60%
same,growth at 100 µM,OVCAR-5,34%
same,growth at 100 µM,A498,-47%
same,GI50,NCI-H522,15.1 µM
same,LC50,NCI-H522,> 100 µM
same,TGI,NCI-H522,> 100 µM
same,GI50,SNB-75,1.73 µM
same,LC50,SNB-75,33.7 µM
same,TGI,SNB-75,4.71 µM
same,GI50,UACC-257,6.52 µM
same,LC50 (concentration killing 50% of cells),UACC-257,> 100 µM
same,TGI,UACC-257,> 100 µM
same,GI50,OVCAR-8 [12],4.45 µM
same,TGI,OVCAR-8 [12],85.2 µM
same,CC50,OVCAR-8 [12]; [14],> 100 µM
same,GI50,MDA-MB-231 [13],11.4 µM
same,TGI,MDA-MB-231 [13],75.3 µM
same,CC50,MDA-MB-231 [13]; [14],> 100 µM
same,GI50,MDA-MB-468,2.6 µM
same,TGI,MDA-MB-468,61.4 µM
same,CC50,MDA-MB-468; [14],> 100 µM
